Screens deposited in PubChem BioAssay by several laboratories.
Rows were chosen to be rich in hits. Some 12% of all compounds tested hit in one or more screens of this group.
Wee1 degr inh: inhibitors of human Wee1 degradation; P30291; HeLa Luc-Wee1K328M stability, luciferase luminescence; 100% = proteasome inhibitor MG132 effect; reporter increase, % at 5 µM; hit rate 1.2% among 220,000;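 active means activation above the mean of all tested compounds plus 3 SD, set per screening run, cut at about 8.8% in these data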;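 further: cells exposed to compound for 20 h before luminescence read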
Rad51 HR inh: blocks human Rad51 in homologous recombination; Q06609; hRad51 DNA strand exchange, fluorescence dequenching; inhibition, % at 10 µM; hit rate 0.085% among 200,000; AID 1385;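 active means inhibition above 40% at the single screening dose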
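material = hRad51 filaments on single-stranded DNA | reagent = Donor/quencher-labelled 47-bp dsDNA substrate | compound = 10 µM final, single point | schedule = strand-exchange reaction 15 min at room temperature | measured by = fluorescein emission 520 nm, excitation 485 nm | read-out basis = % inhibition versus plate control and blank means | benchmarks = plate controls and plate blanks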
Lmaj promast: inhibitors of Leishmania major promastigote growth. Leishmania major promastigotes, resazurin fluorescence viability. inhibition, % at 10 µM. hit rate 9% among 200,000;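 further: promastigotes grown with compound for 44 hours at 28 °C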
Arbovirus anti: antivirals against arbovirus infection; arbovirus infection cell-based antiviral screen; inhibition, % at 10 µM; hit rate 0.37% among 200,000; in the data active means inhibition above about 30%
PKD1 inh: inhibitors of human PKD1 kinase | Q15139 | PKD1 kinase fluorescence polarization assay | inhibition, % (concentration not given with the values) | hit rate 0.056% among 200,000 | AID 797
Target sequence (Q15139 whole entry, looked up): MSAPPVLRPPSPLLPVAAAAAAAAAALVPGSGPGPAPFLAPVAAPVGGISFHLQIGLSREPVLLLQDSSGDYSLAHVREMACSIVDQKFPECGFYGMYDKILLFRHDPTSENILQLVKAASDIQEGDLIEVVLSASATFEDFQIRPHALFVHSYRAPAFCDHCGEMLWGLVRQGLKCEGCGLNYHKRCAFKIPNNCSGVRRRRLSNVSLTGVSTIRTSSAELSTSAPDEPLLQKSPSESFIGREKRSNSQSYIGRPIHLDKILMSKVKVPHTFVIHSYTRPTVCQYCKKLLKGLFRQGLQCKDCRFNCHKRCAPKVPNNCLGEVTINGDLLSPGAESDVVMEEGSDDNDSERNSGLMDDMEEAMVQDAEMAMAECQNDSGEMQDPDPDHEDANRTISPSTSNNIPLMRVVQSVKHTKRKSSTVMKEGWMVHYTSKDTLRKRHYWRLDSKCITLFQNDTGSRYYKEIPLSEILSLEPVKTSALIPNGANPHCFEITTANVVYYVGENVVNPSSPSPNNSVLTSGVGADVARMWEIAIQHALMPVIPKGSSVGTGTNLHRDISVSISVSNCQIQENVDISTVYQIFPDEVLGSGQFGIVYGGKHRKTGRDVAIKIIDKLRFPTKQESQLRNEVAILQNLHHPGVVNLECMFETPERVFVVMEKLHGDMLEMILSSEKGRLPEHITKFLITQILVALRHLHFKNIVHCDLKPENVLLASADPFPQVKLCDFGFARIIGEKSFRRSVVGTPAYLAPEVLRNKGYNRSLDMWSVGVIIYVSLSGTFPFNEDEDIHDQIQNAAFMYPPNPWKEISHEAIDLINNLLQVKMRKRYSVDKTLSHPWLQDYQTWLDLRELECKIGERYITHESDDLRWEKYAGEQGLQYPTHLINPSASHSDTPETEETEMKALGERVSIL
CHOP inhibitor: blocks CHOP induction under ER stress | inhibition, % at 10 µM | CHO-K1 CHOP-promoter luciferase, tunicamycin-induced, 15-18 h | hit rate 3.8% among 220,000;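 active means compounds that reduced the stress-induced luciferase reporter signal by more than about 70% of percent inhibition, limit read from the data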
Hits are given with their value; n = inactive; x = not tested or not shown. Unless noted, no stated cut-off is given here; in the data, active means inhibition above about 50%; inactive means the rest.

SMILES | Wee1 degr inh | Rad51 HR inh | Lmaj promast | Arbovirus anti | PKD1 inh | CHOP inhibitor
CCOC(=O)C1(Cc2ccccc2C(F)(F)F)CCN(C2CCSC2)CC1 (configuration not stated) | n | x | 52 | n | n | n
O=C(c1ccco1)N1CCN(c2nc(-c3ccc(F)cc3)cs2)CC1 | n | n | n | 31 | n | n
Cc1ccc(CSc2nnc(-c3ccc4c(c3)OCO4)o2)cc1 | n | n | n | n | n | n
O=C(c1ccc2c(=O)n(Cc3ccc4c(c3)OCO4)c(=S)[nH]c2c1)N1CCCCC1 | n | n | n | n | n | 92
Cc1cc(C)c(C)c(S(=O)(=O)NC2CCN(Cc3ccccc3)CC2)c1C | n | n | 59 | n | n | 79
Cc1ccc2nc(SC(C)C(=O)Nc3cccc([N+](=O)[O-])c3)[nH]c2c1 (configuration not stated) | n | x | 56 | n | n | n
COc1ccc(S(=O)(=O)N(C)CC(=O)N2CCC(C(N)=O)CC2)cc1Cl | n | n | n | n | n | n
CCOC(=O)c1c(C)n(C)c2ccc(OC(C)=O)cc12 | n | n | n | n | n | n
CC(=O)N(C)c1nnc(-c2ccccn2)s1 | n | n | n | n | n | n
N#Cc1ccc(-c2ccc(F)cc2)nc1Oc1ccccc1 | n | n | n | n | n | n
O=C(c1ccc(F)cc1)N(NC(=O)C(O)(c1ccccc1)c1ccccc1)c1ccccc1 | n | n | 66 | n | n | n
CCn1c2ccccc2c2cc(CN3CCN(S(C)(=O)=O)CC3)ccc21 | n | x | 68 | n | n | n
O=C(/C=C/c1cccc(Cl)c1)Nc1ccncc1 | n | n | 61 | n | n | n
O=C(/C=C/c1ccco1)Nc1ccc(-c2nc3ccccc3[nH]2)cc1 | n | n | n | n | n | 96
Cc1nc2cc(-c3ccc(Cl)cc3)nn2c(NCCN(C)C)c1C | n | n | 100.3 | n | n | n
O=C1CN2CCC1C/C2=C\c1ccnc2c(Cl)cccc12 (configuration not stated) | n | n | x | x | x | n
O=C(c1ccco1)c1coc2c1cc(O)c1ccccc12 | n | n | n | n | n | n
CCc1ccc(N(CC(=O)Nc2nc3ccc(C)cc3s2)S(=O)(=O)c2c(C)noc2C)cc1 | n | n | 52 | n | n | 83
CCc1ccc2[nH]c(=O)c(CN(CCCN3CCOCC3)C(=O)Nc3ccccc3)cc2c1 | n | n | n | n | n | n
NNC(=O)Nc1cccc(C(F)(F)F)c1 | n | x | n | n | n | n
COC(=O)c1cn(-c2ccccc2)nc1-c1ccncc1 | n | n | n | n | n | n
Nc1[nH]nc2nc(NCc3ccccc3)c3c(c12)CCN(Cc1ccccc1)C3 | n | x | n | 49 | n | n
Cc1ccc(NC(=S)NC(C)CCc2ccccc2)cc1C (configuration not stated) | n | n | 90 | n | n | n
O=C(NCC1CCCO1)C(c1cccs1)N(Cc1ccccc1)C(=O)c1ccc(-c2ccccc2)[nH]1 (configuration not stated) | n | x | 68.1 | n | n | n
CCc1nnc(NC(=O)c2ccc(S(=O)(=O)N3CCc4ccccc4C3)cc2)s1 | n | n | n | n | n | 82
SMILES | Wee1 degr inh | Rad51 HR inh | Lmaj promast | Arbovirus anti | PKD1 inh | CHOP inhibitor
COc1ccc(-c2nsc(C(=O)N(c3ccc(F)cc3)C(C(=O)NC3CCCC3)c3ccc(OC)cc3)c2N)cc1 (configuration not stated) | n | n | 90 | n | n | n
O=C(NNc1nc(-c2ccccc2)cs1)c1ccco1 | n | n | 67 | n | n | n
COc1ccc(C(=O)c2ccc(Cl)cc2Cl)cc1 | n | n | n | n | n | n
COc1ccc(-c2cc(C(=O)Nc3cc(S(=O)(=O)N4CCOCC4)ccc3N3CCOCC3)c3ccccc3n2)cc1 | n | n | 65.0 | n | n | n
COc1ccc(C(=O)Nc2ccc(N3CCCC3)cc2)cc1 | n | n | 92 | n | n | n
Cn1c(O)c(/C=N/Nc2ccccc2)c(=O)n(C)c1=O | n | n | 86 | n | n | n
CC1CC(C)(C)NC(=S)N1CCCC(=O)N1CCN(c2ccccc2F)CC1 (configuration not stated) | n | n | 61 | n | n | n
O=C(NCC1OCCc2ccccc21)c1ccco1 (configuration not stated) | n | n | n | n | n | n
CCN(CC)S(=O)(=O)c1ccc(C)c(NC(=O)Cn2cnc3cc([N+](=O)[O-])ccc3c2=O)c1 | n | n | 71.9 | n | n | n
COC(=O)c1nn(-c2ccccc2)c(=O)cc1Oc1ccccc1 | n | n | n | n | n | n
COC(=O)N(NC(=O)C(O)(c1ccccc1)c1ccccc1)c1ccccc1 | n | n | n | n | n | n
C/C=C/C(=O)Nc1cccc(C2=NOC3(C2)C[C@H](C(N)=O)N(C(=O)c2ccccc2C(=O)c2ccccc2)C3)c1 (some centres not stated) | x | n | x | x | x | n
CCOc1ccc2ccccc2c1C(=O)N1CCN(c2ccccc2)CC1 | n | n | 83 | n | n | x
CCC(=O)Nc1cc2nn(-c3ccc(OC)cc3)nc2cc1C | n | n | n | n | n | n
CCOc1ccccc1Nc1nc(-c2sc(C)nc2C)cs1 | n | n | n | n | n | n
CCCc1nnc(NC(=O)CCC(=O)NCc2ccc(OC)cc2)s1 | n | x | x | x | x | n
O=C(N/N=C/c1ccc[nH]1)c1sc2ccccc2c1Cl | n | n | 98.8 | n | n | n
CSc1ccc(S(=O)(=O)NCc2ccc(Cl)cc2Cl)cc1 | n | n | n | n | n | 89
Cc1ccc(/C(O)=C/C(=O)C(=O)NC23CC4CC(CC(C4)C2)C3)cc1 | n | n | x | x | x | n
CCOc1ccc(N2C(=O)C(c3ccccc3)=C(c3nc4ccccc4s3)C2NC(C)=O)cc1 (configuration not stated) | n | n | 51 | n | n | n
O=C(C1=NN[C@@H]2C(=O)N(c3cccc(C(F)(F)F)c3)C(=O)[C@H]12)c1cnccn1 | n | n | x | x | x | n
COc1ccccc1NC(=O)COc1ccc(Br)cc1CNC1CCCC1 | n | n | 94.5 | n | n | n
CCOc1ccc(S(=O)(=O)N2CCN(c3ccccc3OC)CC2)c2cccnc12 | n | n | n | 34 | n | n
O=C(Cc1cnc2ncnn2c1)N1CCc2c([nH]c3ccccc23)C1c1ccccc1F (configuration not stated) | n | n | n | n | n | n
Cn1cc(CN2CCN(c3cnccn3)CC2)c(-c2cccc(Cl)c2)n1 | n | x | n | n | n | n
Cc1ccccc1Nc1nnc(SCC(=O)NC(=O)Nc2ccc3c(c2)OCCO3)s1 | n | n | 60 | n | n | n
CCCCNC(=O)CSc1nc2ccccc2c(=O)n1C1CCCC1 | n | n | 94.9 | n | n | n
CCNC(=S)NNC(=O)CCn1cc(C)cn1 | n | x | n | n | n | n
O=C(C1CCCN(Cc2ccncc2)C1)N1CCc2ccccc2C1 (configuration not stated) | n | n | 90.5 | n | n | n
